Test system: MS2 coat protein
Assay: apparent Kd, MS2 coat protein; higher = weaker binding; RNA-MaP array; FMN 200 µM where present
Procedure, shortened: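 The titrant was SNAP-549-labelled MS2 coat protein, run from 0.7 or 1.5 nM in doubling steps to 3 µM. It was applied to designs transcribed by stalled E. coli RNA polymerase on Illumina sequencing-chip clusters, without ligand first and then with constant ligand, in 100 mM Tris-HCl pH 7.5, 80 mM KCl, 4 mM MgCl2, BSA, DTT, yeast tRNA and Tween-20. The apparent Kd is the median of filtered per-cluster binding-curve fits, with green signal normalised to red-channel RNA signal and control-cluster median Fmax.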

[1] = designed as: ON switch for flavin mononucleotide, no ligand
[2] = ligand present: flavin mononucleotide, designed as: ON switch for flavin mononucleotide
[3] = designed as: OFF switch for flavin mononucleotide, no ligand
[4] = ligand present: flavin mononucleotide, designed as: OFF switch for flavin mononucleotide

Sequence | apparent Kd [1] | apparent Kd [2] | apparent Kd [3] | apparent Kd [4]
ACAUGAGGAUCACCCAUGUGUCAACCAGAAGGCACAUUACGUAUUUCUAUGUGUGCGUAAAUAAGUGAGGAUAUGGAUAAUAGA | 11.2 nM | 7.21 nM | – | –
AAUAUAAAGCAGAAGGCCUUAUUACAUGAGGAUCACCCAUGUAAUCGUGGGAGGAUAUGCAUGAUACAACUACGUAUCGUAGCA | 9.33 nM | 5.19 nM | – | –
UGUUGUAUUACAGGAUAUCUGUUAUUUUUAUUUAGAGAAGGGUAUUCACAUGAGGAUCACCCAUGUAUAUACGAGGAAGUUGUG | 57.3 nM | 61.4 nM | – | –
GGGUGGCGUAGAGGAUAUAUGGUACAUGAGGAUCACCCAUGUGCAUAUGAUGUUCAUGUUUAUGUAUAGAAGGCUACGUCGCUA | 40.6 nM | 42.8 nM | – | –
GUCAGCUCGUGAGGAUAUACAACACUGCUUCGGCAGUGUAUUAAGAUCACAUGAGGAUCACCCAUGUAGAAGGCACCAGCUGAU | – | – | 16.3 nM | 215 nM
GGACGUCCCAUUAACAUGAGGAUCACCCAUGUCAAAAGACAUGAGGAUAUGCAUCCUAAUUGGAUGCAGAAGGCAUGGACGUCC | 1180 nM | 87.3 nM | – | –
GGAUGAUAAAUAGGAUAUUAAUUGUAAUUAGGUUAAGAAGGAUUAAUGAUUUAAACGACCAGUUACAUGAGGAUCACCCAUGUU | 177 nM | 161 nM | – | –
GUCUUGUUAGGAUAUCUUACUUUUGCAUCAUAGUAACCAUUGGAGAAGGGACAUGAGGAUCACCCAUGUUUGGU | – | – | 34.6 nM | 30 nM
AACUGACAUGAGGAUCACCCAUGUCAGGAUAUGACUUGAUAGAAAAUAAAAUAUCAUGUCAGAAGGGACAUGGG | – | – | 20.2 nM | 18.5 nM
AAUAUGUUGCAGAAGGUUAUUUUUAUAACGAUCCAUGAGACAUGAGGAUCACCCAUGUAAUAGAUGAAGGAUAUGCAAUAUAUU | – | – | 6.21 nM | 5.84 nM
GCAGACGUAGUGAGGAUAUGCUCUACCUCGGUAGAGCAGAAGGCACAUGAGGAUCACCCAUGUGGUUCCUCUGC | – | – | 19.1 nM | 80.9 nM
CAUUCGUGUCUAGGAUAUGAGUGACAAGCACGAGAUUUUCUCGCCGCUAGCUCAGAAGGAGACAUGAGGAUCACCCAUGUAAGG | – | – | 96.4 nM | 17.4 nM
GGUGGACAUGAGGAUCACCCAUGUGAGGAUAUCGGCUAUCUUAUCGCUGUCGGUUGCUCGAGAAGGCACAUUGU | – | – | 76.7 nM | 195 nM
UGGUUGCGAGUAGGAUAUGGUGUUUUUGUUUGGUUAGAAGGGUUCGUGAUUGUGACAUGAGGAUCACCCAUGUGUGUUGUUGUU | 63.6 nM | 70.5 nM | – | –
UGGUACUAGGGAGGAUAUGGGAAGAUACAUGAGGAUCACCCAUGUUUAAGAAUGCCGCGAGGCAACUAGAAGGCCCUAGUACCU | 398 nM | 19.6 nM | – | –
GUCAGCUCGUGAGGAUAUACAACACUGCUUCGGCAGUGUAUUAGGAUCACAUGAGGAUCACCCAUGUAGAAGGCACGAGCUGAU | – | – | 16.3 nM | 323 nM
AAGCGAGGGACAGGAUAUGCGGCGGAACUCGCCGCAGAAGGGUCGACAUGAGGAUCACCCAUGUCCUUACGCUCCAAGUAGUGG | 131 nM | 425 nM | – | –
GUAGAGUCAGGAUAUACGAAUAGAUCGAAAGAUCAAUCCAUACAUGAGGAUCACCCAUGUAGAAGGGACUCUAC | – | – | 19.3 nM | 22.7 nM
AAUAUAAGAGCUGGUCUCAAAAGAACAUGAGGAUCACCCAUGUAGGAUAUCAGCACGAUAAGUGCUGAGAAGGACAUCCAGCUC | – | – | 14.5 nM | 18.6 nM
CCACAGGUAGGAUAUGCUGGGUGGGAUAAAUAUUUCCUGAGACAUGAGGAUCACCCAUGUAGAAGGACCAAAAG | – | – | 18.3 nM | 16.1 nM
AUGCUAGUGUGAGGAUAUUAGGCUACAUGAGGAUCACCCAUGUUGAUCAUGAGGAUCACCCAUGAUAAGAAGGUACAUUAGCAU | – | – | 88.1 nM | 108 nM
AAUUACAGAUAAGGAUAUUGACAUGAGGAUCACCCAUGUAUUUGGGAAUGUUUACUGAAUUCUUACGAGAAGGUAUACGUACUU | – | – | 123 nM | 87 nM
CGUCCGUGGGUAGUGAUCGUACAUGAGGAUCACCCAUGUGAGAAGGAUAUGCAUGCACGCGGACAGCAGAAGGUCUCACAACAA | – | – | 133 nM | 429 nM
CUUUUGUGAGGAUAUCAGUAGUAAAUAAAUAAAAUUAUUACUGAGAAGGCACAUGAGGAUCACCCAUGUUCCUC | – | – | 40.1 nM | 192 nM
CGGUCACAUGAGGAUCACCCAUGUACCUACCCGAUGAAGUCGCAGGAUAUCCAUUACUUUACGUAGGAGAAGGGUGACGCUCGC | 49.7 nM | 79.3 nM | – | –
GUAGCAUACCGAGGAUAUUCAUAUAAUAAAUAAACAUGAGGAUCACCCAUGUGGCGAAAGCCUUGGGAGAAGGCGGAAUGCUAC | 647 nM | 37.3 nM | – | –
CGCUAUGACAUAGGAUAUUGAUACAUGAGGAUCACCCAUGUCAACCAUGAAGCUCGAAUUGUUGACAAGAAGGAUGUGGUAGCG | 157 nM | 72.9 nM | – | –
